Sampled rows, rich in hits. Any-hit rate of the full collection: about 0.99%.
Tn6 DDE FP – inhibitors of Tn6 peptide binding to fibrin DD(E), primary screen, biochemical, fluorescence polarization, human fibrin, Tn6 probe. Fibrin DD(E) TRITC-Tn6 fluorescence polarization displacement. inhibition, % at 8.3 µM. 370,000 tested, 0.21% active;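 active = inhibition above a per-campaign cutoff: mean of compounds within control limits plus 3 SD, cut at about 15% in these data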;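 note: 0% = median of all compound wells on the plate and 100% = blocking peptide control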
ABCG2 block – ABCG2 efflux pump inhibitors, primary screen, multiplex with ABCB1, IgMXP3 cells, flow cytometry | Broad substrate specificity ATP-binding cassette transporter ABCG2 (Homo sapiens), Q9UNQ0 | JC-1 efflux | inhibition, % at 6.6 µM | 190,000 tested, 0.1% active;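 active = inhibition above 80%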;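 note: 0% = DMSO and 100% = nicardipine control wells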
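Test system: IgMXP3 (ABCG2) plus far-red-tagged CCRF-Adr (ABCB1) cells / Amount: 3 million cells/mL in well / Reagent: JC-1 transporter substrate / Timing: 10 min compound exposure, 25 °C / Signal: flow cytometry, 530 nm JC-1 signal / Read-out: percent efflux inhibition, scaled nicardipine 100% to DMSO 0% / Benchmarks: nicardipine as high control, DMSO as low control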
Tn7 DDE FP – inhibitors of Tn7 peptide binding to fibrin DD(E), primary screen, biochemical, fluorescence polarization, human fibrin, Tn7 probe | Fibrinogen beta chain (Homo sapiens), P02675 | FP displacement of FITC-Tn7 peptide from fibrin DD(E); 0% = median of compound wells per plate | inhibition, % at 8.3 µM | 370,000 tested, 0.13% active | AID 720508, 2013;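 active = inhibition above the mean of compounds falling within the control limits plus 3 SD of them, cut at about 14% in these data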;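 note: 0% = plate median of compound wells and 100% = 10 µM Aha-Tn7 peptide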
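Assay system: Human clot-derived fibrin DD(E) complex | Buffer or medium: Tris/NaCl/CaCl2 buffer, pH 7.8 | Repeats: One replicate per compound | Benchmarks: Aha-Tn7 high control | Measure: % inhibition scaled between sample-field median and high-control FP | Schedule: 10 min plus 3 h, room temperature | Signal: Fluorescence polarization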
Ins promoter up – insulin promoter activators in MIN6 cells, imaging, high-content screening, mouse beta cells. MIN6 insulin promoter-GFP reporter; active compounds read high. 190,000 tested, 0.3% active. z-score at 5 µM. AID 1625, 2009;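 active = z-score above 3 at 5 µM with at least 500 cells counted in the well; inconclusive = wells under 500 cells, flagged as cytotoxic or low count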
ABCB1 block – ABCB1 efflux pump inhibitors, primary screen, cell-based, multiplex, flow cytometry, ABCG2 counter-screen; ATP-dependent translocase ABCB1 (Homo sapiens), P08183; inhibition, % at 6.6 µM; 190,000 tested, 0.067% active; CCRF-Adr cells, JC-1 efflux; in the data active = inhibition above about 40%;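 note: 0% = vehicle and 100% = reference inhibitor; higher value means more JC-1 retained so stronger ABCB1 efflux block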
Target sequence (P08183 whole entry, looked up): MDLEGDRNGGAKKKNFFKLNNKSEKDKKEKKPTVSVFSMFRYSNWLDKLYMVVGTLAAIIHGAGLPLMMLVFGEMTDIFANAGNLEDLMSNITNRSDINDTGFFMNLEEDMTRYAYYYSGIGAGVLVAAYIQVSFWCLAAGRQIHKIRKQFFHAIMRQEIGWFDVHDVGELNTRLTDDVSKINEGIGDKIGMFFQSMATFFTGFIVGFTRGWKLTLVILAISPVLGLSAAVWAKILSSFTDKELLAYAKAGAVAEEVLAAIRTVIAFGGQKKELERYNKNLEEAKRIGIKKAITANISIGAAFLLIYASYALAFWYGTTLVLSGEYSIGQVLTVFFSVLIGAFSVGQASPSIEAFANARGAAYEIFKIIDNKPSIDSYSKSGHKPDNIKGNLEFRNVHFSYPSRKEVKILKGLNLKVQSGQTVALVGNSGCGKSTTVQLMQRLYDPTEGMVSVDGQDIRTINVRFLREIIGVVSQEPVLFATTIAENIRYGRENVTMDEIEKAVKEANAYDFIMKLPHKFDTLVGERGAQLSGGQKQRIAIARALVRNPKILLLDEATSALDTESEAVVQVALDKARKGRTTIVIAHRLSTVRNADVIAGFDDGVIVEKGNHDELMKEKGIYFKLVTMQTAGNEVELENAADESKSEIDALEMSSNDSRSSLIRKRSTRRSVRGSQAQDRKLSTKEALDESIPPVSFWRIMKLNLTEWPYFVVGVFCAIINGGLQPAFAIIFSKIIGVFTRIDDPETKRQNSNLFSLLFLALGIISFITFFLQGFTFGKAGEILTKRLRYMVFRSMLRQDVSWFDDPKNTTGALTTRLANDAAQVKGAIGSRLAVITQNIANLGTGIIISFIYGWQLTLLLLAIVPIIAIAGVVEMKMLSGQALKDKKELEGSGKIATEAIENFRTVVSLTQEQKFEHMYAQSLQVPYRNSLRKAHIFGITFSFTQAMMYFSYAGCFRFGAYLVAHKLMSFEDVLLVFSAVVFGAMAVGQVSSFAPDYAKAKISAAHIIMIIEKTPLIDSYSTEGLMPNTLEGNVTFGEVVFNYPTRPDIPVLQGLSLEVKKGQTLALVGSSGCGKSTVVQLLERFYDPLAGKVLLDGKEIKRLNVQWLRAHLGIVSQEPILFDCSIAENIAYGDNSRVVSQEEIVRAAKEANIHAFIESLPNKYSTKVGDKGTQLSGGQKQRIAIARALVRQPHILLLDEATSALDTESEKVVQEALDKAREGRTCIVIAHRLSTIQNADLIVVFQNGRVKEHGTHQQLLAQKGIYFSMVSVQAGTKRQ
GRK2 inh – compounds blocking aptamer binding on GRK2 – biochemical, human GRK2, bead flow cytometry, HTS, primary screen; Beta-adrenergic receptor kinase 1 (Homo sapiens), P25098; FAM-aptamer displacement from GRK2; inhibition of aptamer binding, % at 10 µM; 330,000 tested, 0.59% active;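 active = inhibition of aptamer binding above 40%, roughly 3 SD of noise, on plates passing a quality check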;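 note: median bead fluorescence of bound FAM aptamer so fluorescent compounds give negative values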
DDE Tn6 FP ctr – counter-screen for inhibitors of Tn6 peptide binding to fibrin DD(E) | shares compounds with Tn6 DDE FP | AID 720621 | TRITC-Tn6 fluorescence polarization displacement; 0% = median of compound wells, not DMSO | inhibition, % at 8.3 µM | 680 tested, 2% active;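 active = inhibition above the mean of test compounds lying between the control limits plus 3 SD of those, cut at about 14% in these data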;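 note: 0% = median of compound wells and 100% = wells with Aha-Tn7 blocking peptide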
DDE Tn6 confirm – inhibitors of Tn6 peptide binding to fibrin DD(E), confirmation, biochemical, fluorescence polarization, human fibrin, Tn6 probe. shares compounds with Tn6 DDE FP. FP displacement of TRITC-Tn6 peptide from DD(E); 0% = per-plate median of test wells. inhibition, % at 8.3 µM. 680 tested, 10% active. AID 720631, 2013;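 active = inhibition above the mean of compounds lying within the control limits plus 3 SD, cut at about 16% in these data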;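 note: 100% = high control wells holding a competing inhibitor peptide at 10 µM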
The depositor's hits bear a star.

For OC[C@@H]1CN(Cc2ccc(-c3ccccc3)cc2)C[C@H](n2cnc3c(NC4CCC4)ncnc32)O1 the results were Tn6 DDE FP -5.5 and Tn7 DDE FP -2.7.
COC(=O)[C@]12C[C@H](CC(=O)NCCc3ccccc3OC)C(=O)N(CCc3ccc(OC)c(OC)c3)C1=C[C@H](COCc1ccccc1)O[C@@H]2C was read as Tn6 DDE FP 2.7 and Tn7 DDE FP -5.5.
`Oc1c(C=C2N=c3ccccc3=N2)sc(=S)n1-c1ccccc1` gave Tn6 DDE FP 0.6, ABCG2 block -2.7, Tn7 DDE FP 2.1, Ins promoter up -0.2, ABCB1 block -0.9 and GRK2 inh 22.0.
For COc1cc(CCC(=O)OCC(=O)Nc2c(C)cccc2C(C)C)cc(OC)c1OC the results were Tn6 DDE FP 15.5*, ABCG2 block 7.8, Tn7 DDE FP 6.5, Ins promoter up -0.1, ABCB1 block 0.9, GRK2 inh 4.0, DDE Tn6 FP ctr 8.6 and DDE Tn6 confirm 3.3.
For CN1C(=O)NC(c2ccccc2[N+](=O)[O-])C2=C1CCCC2=O (centres undefined) the results were Tn6 DDE FP 44.7*, Tn7 DDE FP 5.4, GRK2 inh 2.0, DDE Tn6 FP ctr -5.9 and DDE Tn6 confirm 20.5*.
`COc1ccc(Cl)cc1-c1nc(SCC(=O)NC(C)C(C)C)n[nH]1` (centres undefined) gave Tn6 DDE FP -3.2, ABCG2 block 27.7, Tn7 DDE FP -12.0, Ins promoter up 0.72, ABCB1 block 1.5 and GRK2 inh 4.0.
Screening Nc1cc(C(=O)O)ccc1Nc1ccccc1 returned Tn6 DDE FP 18.3*, ABCG2 block 1.4, Tn7 DDE FP -2.8, Ins promoter up 0.27, ABCB1 block 0.1, GRK2 inh 4.0, DDE Tn6 FP ctr 6.2 and DDE Tn6 confirm -4.8.
Screening C=CCN1C(=O)[C@@H](CC(=O)N2CCCCC2)[C@]2(C(=O)OCC)CCCCC/C=C/12 returned Tn6 DDE FP -1.3 and Tn7 DDE FP 0.6.
Screening Brc1ccc(-c2nc3ccccc3s2)s1 returned Tn6 DDE FP -4.5, ABCG2 block -2.9, Tn7 DDE FP 2.6, Ins promoter up 0.21, ABCB1 block -0.6 and GRK2 inh 0.0.
CCCC#Cc1ccc(CC[C@H]2O[C@H]3CC[C@@H](CO)O[C@H]3C[C@H]2NC(=O)CN2CCOCC2)cc1 was read as Tn6 DDE FP -0.4 and Tn7 DDE FP -1.3.
`O=C(COC(=O)c1ccccc1Cc1ccccc1)Nc1ccc(SC(F)F)cc1` gave Tn6 DDE FP 15.6*, Tn7 DDE FP -4.5, Ins promoter up -0.74, ABCB1 block 9.6, GRK2 inh 0.0, DDE Tn6 FP ctr -1.2 and DDE Tn6 confirm -20.5.
Screening C(=N/N1CCN(c2ccccc2)CC1)/c1ccco1 returned Tn6 DDE FP 0.2 and Tn7 DDE FP -6.9.
For COc1ccc(C2(C)NC(=O)N(CC(=O)NC(C)c3ccc(CC(C)C)cc3)C2=O)cc1 (centres undefined) the results were Tn6 DDE FP 18.7*, Tn7 DDE FP 1.9, GRK2 inh 2.0, DDE Tn6 FP ctr 9.3 and DDE Tn6 confirm -0.3.
COc1ccc(C(=O)N(Cc2ccccc2)c2cccc(C)c2)cc1 was read as Tn6 DDE FP 17.1*, Tn7 DDE FP 1.4, GRK2 inh 5.0, DDE Tn6 FP ctr 0.7 and DDE Tn6 confirm -2.6.
`Cc1ccccc1C(C(=O)NCc1ccco1)N(CC1CCCO1)C(=O)Cn1nnc2ccccc21` (centres undefined) gave Tn6 DDE FP 19.2*, ABCG2 block 3.8, Tn7 DDE FP 2.8, Ins promoter up 0.74, ABCB1 block 1.3, GRK2 inh 4.0, DDE Tn6 FP ctr 1.7 and DDE Tn6 confirm -2.0.
`CC(=O)c1ccc(N2CCN(CN3C(=O)CC4(CCCC4)C3=O)CC2)c(F)c1` gave Tn6 DDE FP 69.6*, Tn7 DDE FP -9.5, GRK2 inh 0.0, DDE Tn6 FP ctr 8.2 and DDE Tn6 confirm 2.5.
Screening COC(=O)c1cc2c(c3c4cc(OC)ccc4n(S(=O)(=O)c4ccc(F)cc4)c13)C(=O)N(CC(C)C)C2 returned Tn6 DDE FP -4.8 and Tn7 DDE FP -0.1.
CC1(C)c2ccccc2N2CCC(=O)NC21/C=C/c1ccco1 (centres undefined) was read as Tn6 DDE FP 17.2*, ABCG2 block 1.3, Tn7 DDE FP 4.6, Ins promoter up -0.61, ABCB1 block 0.4, GRK2 inh 0.0, DDE Tn6 FP ctr -7.0 and DDE Tn6 confirm -9.5.
For COC(=O)[C@]12C[C@H](CC(=O)NCc3ccc(OC)c(OC)c3)C(=O)N(CCc3ccc(OC)c(OC)c3)C1=C[C@H](COCc1ccccc1)O[C@@H]2C the results were Tn6 DDE FP 15.3*, Tn7 DDE FP 2.3, DDE Tn6 FP ctr -5.2 and DDE Tn6 confirm -10.2.
CC1CN(C(=O)c2ccc(COc3ccccc3Br)o2)CC(C)O1 (centres undefined) was read as Tn6 DDE FP 21.3*, ABCG2 block 38.5, Tn7 DDE FP 7.6, Ins promoter up -0.71, ABCB1 block 1.6, GRK2 inh 0.0, DDE Tn6 FP ctr -1.1 and DDE Tn6 confirm -0.6.
For COc1ccccc1-c1ccc([C@@H]2C[C@H]3[C@H](CON3C)CN2CC2CCCCC2)cc1 the results were Tn6 DDE FP 7.6 and Tn7 DDE FP 4.9.
`COc1ccc(Cn2ccc3ccc(-c4ccc5ccn(Cc6cccc(F)c6)c5c4)cc32)cc1` gave Tn6 DDE FP -3.0 and Tn7 DDE FP 6.6.
Screening O=C(CN1C(=O)c2cccnc2Oc2ccc(Cl)cc21)N1CCCC1 returned Tn6 DDE FP 16.4*, Tn7 DDE FP 2.9, GRK2 inh 4.0, DDE Tn6 FP ctr 0.6 and DDE Tn6 confirm 0.2.
`Cc1cccc(NC(=O)C2CCN(S(=O)(=O)c3ccc(Cl)cc3)CC2)n1` gave Tn6 DDE FP 16.6*, Tn7 DDE FP 6.0, GRK2 inh 2.0, DDE Tn6 FP ctr -2.8 and DDE Tn6 confirm -5.0.
`O=c1ccc2nc3ccccc3sc-2c1` gave Tn6 DDE FP 19.6*, Tn7 DDE FP -2.8, DDE Tn6 FP ctr -5.8 and DDE Tn6 confirm 14.7.

Screens (PubChem BioAssay)
